Bioassay records from PubChem.
Sampled rows, rich in hits. Any-hit rate of the full collection: about 5.5%.
STAT1 activator: STAT1 signaling activation; NIH 3T3 STAT1-luciferase reporter, IFN-gamma, luminescence; 100% = IFN-gamma alone, no compound; activation (% of control), % at 5.5 µM; actives 2.6% (n = 200,000);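 active = activation above the screen-wide mean activation plus 3 SD, cut at about 130% in these data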;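 note: raw ratio to IFN-gamma control signal so 100% means no change and 0% no light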
Cl transport mod: KCC2 (human) Cl- transport modulation. Q9H2X9. KCC2 cells, thallium flux FluoZin-2 fluorescence. B-score of Tl+ flux slope (higher = more flux/activation; lower = inhibition) at 10 µM. actives 2.2% (n = 190,000);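 active = thallium flux slope and its plate-corrected score both differing from the plate sample mean at a set confidence after two filtering rounds, in either direction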;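 note: slope of fluorescence scaled to starting intensity during 10 to 20 s after thallium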
STAT1 blocker: STAT1 signaling inhibition; NIH 3T3 STAT1-luciferase reporter, IFN-gamma, luminescence; inhibition, % at 5.5 µM; actives 0.35% (n = 200,000); AID 920;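 active = inhibition above a set limit, the mean inhibition across all tested compounds plus 3 SD, cut at about 34% in these data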;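 note: 0% = IFN-gamma with DMSO and 100% = IFN-gamma with 300 µM nifuroxazide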
STAT3 act: activators of IL-6 induced STAT3 signaling; U3A cells, IL-6 STAT3-luciferase reporter, luminescence; 100% = signal with IL-6 EC80 alone; activation (% of control), % at 5.6 µM; actives 0.91% (n = 190,000);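 active = activation above the screen-wide mean of compound activation plus 3 SD, cut at about 130% in these data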;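 note: 0% = background luminescence of wells with medium and substrate only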
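system = STAT3-luciferase reporter U3A cells | reagent = IL-6 stimulus at 33 ng/mL final | timing = 1 h compound pre-exposure, 6 h IL-6 stimulation, 37 °C | measured by = luminescence | evaluation = % activation versus median of IL-6-stimulated wells | control set = IL-6-only wells as 100% reference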
STAT3 inh: inhibitors of IL-6 induced STAT3 signaling; U3A cells, IL-6 STAT3-luciferase reporter, luminescence; host cell line lacks STAT1; inhibition, % at 5.5 µM; actives 0.89% (n = 190,000); AID 862;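 active = inhibition above the mean inhibition across all screened compounds plus 3 SD, cut at about 44% in these data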;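 note: 0% = DMSO only wells and 100% = 100 µM nifuroxazide control wells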
HSV replic up: HSV replication enhancement; HSV replication augmentation in cells, fold increase; actives 0.005% (n = 220,000); maximum fold increase; in the data active = maximum fold increase above about 1.5; tested in PC3 cells
Numbers without * were called inactive.

For Cn1c(Cl)c(C(=O)Nc2ccccc2)c2ccccc21 the results were STAT1 activator 99, STAT1 blocker 1, STAT3 act 158*, STAT3 inh -72 and HSV replic up inactive.
For CC(=O)Nc1cc(OC(C)=O)c2nonc2c1OC(C)=O the results were STAT1 activator 12, STAT1 blocker 95*, STAT3 act 105, STAT3 inh -2 and HSV replic up inactive.
For Cc1c(N2C(=O)c3ccccc3C2(O)c2ccccc2)c(=O)n(-c2ccccc2)n1C (stereo unspecified) the results were Cl transport mod -0.014 and HSV replic up inactive.
For CC1(C)CC(=O)C2=C(C1)OC(N)=C([N+](=O)[O-])C2c1cccs1 (stereo unspecified) the results were STAT1 activator 105, Cl transport mod -0.74, STAT1 blocker -5, STAT3 act 102, STAT3 inh 0 and HSV replic up inactive.
For O=C(NCCc1nc(-c2ccccc2)cs1)c1ccc(Br)cc1 the results were STAT1 activator 93, Cl transport mod -3.6, STAT1 blocker 8, STAT3 act 103, STAT3 inh -7 and HSV replic up inactive.
For COc1ccc(C2=NN(S(C)(=O)=O)C(c3cccs3)C2)cc1 (stereo unspecified) the results were STAT1 activator 143*, Cl transport mod -0.87, STAT1 blocker -48, STAT3 act 119, STAT3 inh -14 and HSV replic up inactive.
Cc1nc2ccccn2c1-c1ccnc(=S)[nH]1 was read as Cl transport mod 0.94 and HSV replic up inactive.
`O=C(Nc1ccon1)c1sc2cc(F)ccc2c1Cl` gave STAT1 activator 131*, Cl transport mod -0.46, STAT1 blocker -35, STAT3 act 119, STAT3 inh -19 and HSV replic up inactive.
For COc1ccccc1-c1cc(C(F)(F)F)nc(S(=O)(=O)CCCC(=O)Nc2cc(C)on2)n1 the results were STAT1 activator 68, STAT1 blocker 35*, STAT3 act 99, STAT3 inh 5 and HSV replic up inactive.
`COc1ccc(CCN2C(=O)CS/C2=N\NC(=O)c2ccc(C(C)(C)C)cc2)cc1OC` gave STAT1 activator 98, Cl transport mod 1.1, STAT1 blocker 2, STAT3 act 92, STAT3 inh 11 and HSV replic up inactive.
`CCN1/C(=C/C=C/c2oc3ccc(-c4ccccc4)cc3[n+]2CC)Oc2ccc(-c3ccccc3)cc21` gave STAT1 activator 44, Cl transport mod inactive, STAT1 blocker 60*, STAT3 act 56, STAT3 inh 54* and HSV replic up inconclusive.
`COc1ccc(NC(=O)Nc2cccs2)cc1Cl` gave STAT1 activator 130*, Cl transport mod -0.12, STAT1 blocker -34, STAT3 act 98, STAT3 inh 13 and HSV replic up inactive.
CCC1=NN2C(=N)/C(=C/c3cc(C)n(Cc4ccccc4)c3C)C(=O)N=C2S1 was read as Cl transport mod 2.1 and HSV replic up inactive.
COc1ccc(-c2nn(-c3ccccc3)cc2C(=O)O)cc1OC was read as STAT1 activator 96, Cl transport mod -1.8, STAT1 blocker 5, STAT3 act 97, STAT3 inh 4 and HSV replic up inactive.
Screening Cc1ccc(S(=O)(=O)N2CCN(C(=O)CSc3nc(N)cc(=O)[nH]3)CC2)c(C)c1 returned STAT1 activator 87, Cl transport mod 0.22, STAT1 blocker 14, STAT3 act 97, STAT3 inh 12 and HSV replic up inactive.
`C/C(=N\NC(=O)C1COc2ccccc2O1)c1cc2ccccc2o1` (stereo unspecified) gave STAT1 activator 107, Cl transport mod 2.2, STAT1 blocker -8, STAT3 act 87, STAT3 inh 20 and HSV replic up inactive.
O=C(c1ccccc1Sc1c(Cl)cccc1[N+](=O)[O-])N1CCOCC1 was read as STAT1 activator 90, Cl transport mod -0.55, STAT1 blocker 10, STAT3 act 102, STAT3 inh -1 and HSV replic up inactive.
`Cn1c(-c2ccccc2)cc2c3no[n+]([O-])c3ccc21` gave STAT1 activator 130*, Cl transport mod -0.027, STAT1 blocker -34, STAT3 act 103, STAT3 inh 6 and HSV replic up inactive.
